From ChEMBL document CHEMBL1122247, “2-(6-carboxyhexyl)cyclopentanone hexylhydrazone. A potent and time-dependent inhibitor of platelet aggregation” (1983)

What was measured:
[1] = Tested for effect of plasma containing platelets (PRP) against U-46,619 (1 uM) at 100 uM concentration; type: functional, Homo sapiens
How it was run: (§1)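 Human platelet-rich plasma was pretreated 1 min with 25–100 μM agent, then challenged with arachidonic acid (500 μM) or U46619 (1 μM). Aggregation was followed turbidimetrically (Born) at 37 °C. Percent inhibition versus vehicle controls was read 3 min after agonist. Results are mean ± SEM from at least three separate blood donors.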

[2] = Tested for effect of plasma containing platelets (PRP) against U-46,619 (1 uM) at 50 uM concentration; type: functional, Homo sapiens; how it was run: as §1
[3] = Tested for effect of plasma containing platelets (PRP) against arachidonic acid (500 uM) at 100 uM concentration; type: functional, Homo sapiens; how it was run: as §1
[4] = Tested for effect of plasma containing platelets (PRP) against arachidonic acid (500 uM) at 50 uM concentration; type: functional, Homo sapiens; how it was run: as §1
[5] = Tested for effect of plasma containing platelets (PRP) against arachidonic acid (500 uM) at 25 uM concentration; type: functional, Homo sapiens; how it was run: as §1
[6] = Tested for effect of plasma containing platelets (PRP) against PGH-2 at 0.6 uM concentration; type: functional; conditions: Homo sapiens
[7] = Time to complete inhibition of arachidonic acid (500 uM)-induced aggregation in platelet-rich plasma (PRP); conditions: Homo sapiens
[8] = Tested for effect of […] against PGH-2 at 100 uM concentration; type: functional; conditions: Homo sapiens, Plasma
[9] = Tested for effect of plasma containing platelets (PRP) against platelet free plasma at 500 uM concentration; type: functional; conditions: Homo sapiens
How it was run: (§2)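 Hydrazone in ethanol was added to platelet-free plasma (100 μM final) and stirred. At 10-min intervals up to 1 h, aliquots were transferred to PRP (1 μM final). Aggregation to 500 μM arachidonic acid was then measured turbidimetrically at 37 °C. Controls had hydrazone added directly to PRP; seven donors.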

[10] = Tested for effect of plasma containing platelets (PRP) against platelet free plasma at 1 uM concentration; type: functional; conditions: Homo sapiens; how it was run: as §2
[11] = Tested for effect of plasma containing platelets (PRP) against arachidonic acid at 0.1 uM concentration; type: functional; conditions: Homo sapiens
[12] = Tested for effect of plasma containing platelets (PRP) against U-46,619 at 100 uM concentration; type: functional; conditions: Homo sapiens
How it was run: (§3)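 In human PRP, 100 μM hydrazone was tested against aggregation induced by U46619 (1–3 μM) or ADP (5 μM). Aggregation was measured by the Born turbidimetric method at 37 °C over 3 min. Reagents were added as 10-μL aliquots per mL of PRP. Percent inhibition is averaged over nine donors.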

[13] = Tested for effect of plasma containing platelets (PRP) against ADP at 100 uM concentration; type: functional; conditions: Homo sapiens; how it was run: as §3
[14] = Tested for effect of plasma containing platelets (PRP) against arachidonic acid at 1 uM concentration; type: functional; conditions: Homo sapiens
[15] = Tested for effect of plasma containing platelets (PRP) against U-46,619 (1 uM) at 25 uM concentration; type: functional, Homo sapiens; how it was run: as §1

| SMILES | Inhibition [1] | Inhibition [2] | Inhibition [3] | Inhibition [4] | Inhibition [5] | inhibition at 0.6 µM [6] | time to complete inhibition at 500 µM [7] | inhibition at 100 µM [8] | inhibition at 500 µM [9] | inhibition at 1 µM [10] | inhibition at 0.1 µM [11] | inhibition at 100 µM [12] | inhibition at 100 µM [13] | inhibition at 1 µM [14] | Inhibition [15] |
| --- | --- | --- | --- | --- | --- | --- | --- | --- | --- | --- | --- | --- | --- | --- | --- |
| CCCCCC(=O)N/N=C1\CCCC1CCCCCCC(=O)O (stereo not drawn) | 30% | 6% | 98% | 17% | 8% | – | – | – | – | – | – | – | – | – | – |
| CCCCCCN/N=C1\CCCC1CCCCCCC(=O)O (stereo not drawn) | – | – | – | – | – | 6% | 27 min | 89% | 100% | 29% | 44% | 4% | 6% | 99% | – |
| CCCCCCCN[C@H]1CCC[C@@H]1CCCCCCC(=O)O (relative stereo) | – | 98% | – | 100% | 100% | – | – | – | – | – | – | – | – | – | 76% |
